# Bioassay records as filed in PubChem BioAssay.
# Compounds with a hit are over-represented: about 27% of the library has one in this group of screens.
# CYP2C9 act – increases human cytochrome P450 2C9 activity | recombinant CYP2C9, luciferin-H conversion, luminescence; stronger effect = higher value; factor 1 = untreated enzyme, 0 = blocked | activation factor at 5 µM | 96,000 compounds, 1.4% hits | AID 1024;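 active means activation factor of 2 or more for CYP2C9 at a 5 µM dose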;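 further: 0 = sulfaphenazole-blocked wells and 1 = vehicle-only wells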
# CYP2C19 activ – cytochrome P450 2C19 (human) activation; P33261; recombinant CYP2C19, luciferin-H EGE luminescence; stronger effect = higher value; 0 = fully inhibited enzyme, 1 = untreated enzyme; activation factor at 5 µM; 96,000 tested, under 10 active; AID 1025;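 active means activation factor of at least 2 at 5 µM in the primary screen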;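 further: 0 = wells with 2.5 mM tranylcypromine and 1 = vehicle-only wells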
# CYP2C9 inh – blocks human cytochrome P450 2C9. CYP2C9 Supersomes, luciferin-H conversion, luminescence. AID 777. inhibition, % at 5 µM. 96,000 compounds, 20% hits. P11712;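 active means blocking of liver enzyme CYP2C9 beyond about 50% at 5 µM, limit read from the data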
# Cav3 T inh – inhibitors of human Cav3.2 T-type calcium channel | 100,000 compounds, 4% hits | Cav3.2-expressing cells, Fluo-4 calcium fluorescence FDSS; stronger effect = lower value | AID 449739 | B-score at 10 µM;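 active means single-dose well whose peak fluorescence ratio is a statistical outlier from its plate by either plate-standardised score or position-corrected B-score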
# HIV Rev-RRE inh – disrupts HIV-1 Rev binding to RRE RNA. Rev peptide-RRE RNA binding, FRET. inhibition, % at 8 µM. 97,000 compounds, 0.79% hits;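 active means inhibition above the screen-wide mean plus 3 SD, cut at about 35% in these data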;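 further: 0% = median DMSO wells and 100% = median Neomycin B control wells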
# Target sequence (P05866 whole entry, looked up): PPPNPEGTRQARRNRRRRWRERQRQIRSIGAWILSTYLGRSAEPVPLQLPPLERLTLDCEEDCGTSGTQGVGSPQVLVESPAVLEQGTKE
#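 Assay system: Labelled RRE RNA duplex and labelled Rev peptide | Times: 5 min preincubation and 15 min binding, 25 °C | Detection: FRET, ex 480 nm, em 540 and 671 nm | Evaluation: % inhibition of FRET ratio versus controls | Benchmarks: DMSO wells as 0% and neomycin B wells as 100% inhibition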
# CYP2C19 inh – human CYP2C19 inhibition | P33261 | CYP2C19 Supersomes, luciferin-H EGE luminescence, 30 min | inhibition, % at 5 µM | 96,000 compounds, 21% hits | AID 778;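 active means CYP2C19 inhibition above a set limit at 5 µM in the primary screen, cut at about 50% in these data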;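 further: plate controls were negative control wells for no effect and 2.5 mM tranylcypromine positive control for full effect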
# Active calls of the source: *; . = not tested or not shown.
SMILES,CYP2C9 act,CYP2C19 activ,CYP2C9 inh,Cav3 T inh,HIV Rev-RRE inh,CYP2C19 inh
Clc1ccc2c(NCc3ccccn3)ncnc2c1,0.5,0.4,47.6,0.0979,7.3,61.6*
CSCCC(NS(=O)(=O)c1ccc2c(c1)oc(=O)n2C)C(=O)NC1CCCCC1 (stereo not given),1.1,0.3,-8.5,0.569,-2.0,71.6*
O=C(O)/C=C\C(=O)Nc1ccccc1C(=O)N1CCN(c2ccc(Cl)cc2)CC1,0.4,0.7,58.0*,0.553,9.4,34.5
CCc1ccccc1N1C(=O)C2CC(C)=C(C)CC2C1=O (stereo not given),0.5,0.5,51.4*,0.249,2.8,47.5
COc1cccc(NC2=NC3(CCCCC3)N=C(N)N2)c1,1.2,1.1,-15.4,-0.502,-6.3,-10.0
Cc1ccc(N2CC(C(=O)Nc3ccc4c(c3)OCO4)CC2=O)cc1 (stereo not given),1,1.1,-0.3,-0.326,6.2,-13.8
Cc1cccc(NC(=O)c2ccc(S(=O)(=O)N3CCCCC3)cc2)n1,.,.,.,-0.0115,.,.
O=C(/C=C/c1ccc(-c2ccccc2[N+](=O)[O-])o1)c1ccc(Br)cc1,0.9,0.8,12.8,-0.341,14.7,21.3
Cc1ccc(Cn2nnc3c(=O)n(CC(=O)NCc4ccc5c(c4)OCO5)cnc32)cc1,.,.,.,-0.053,0.6,.
COc1ccc(NC(=O)/C(Cl)=C(/Cl)S(=O)(=O)Cc2ccc(C)cc2)cn1,0.5,0.6,52.9*,0.457,7.0,35.6
COc1ccc2[nH]c(C)c(C(=O)CN3CCN(C/C=C/c4ccccc4)CC3)c2c1,0.5,0.9,54.2*,-1.63,15.8,11.2
Cc1ccc(NC(=O)CSC2=C(C#N)C(c3ccco3)C3=C(CC(C)(C)CC3=O)N2)cc1 (stereo not given),0,0.1,95.7*,-2.8,9.8,92.8*
COc1ccc(C(=O)c2coc3ccc(O)c(CN4CCOCC4)c23)cc1,.,.,.,-1.67,7.7,.
CCOc1ccc(NC(=O)CN(c2cc(C)cc(C)c2)S(=O)(=O)c2c(C)noc2C)cc1,.,.,.,-1.81,12.4,.
CCc1ccccc1N(CC(=O)NCc1ccco1)C(=O)c1snc(C(N)=O)c1N,0.3,0.1,69.4*,1.64,10.4,95.0*
Cc1ccccc1CNCc1cccnc1,0.8,1,15.9,0.164,6.7,-0.6
Nc1n[nH]c(-c2ccccc2)c1-c1ccccc1,0.9,0.8,10.2,0.772,2.3,16.2
COC(=O)Cn1cnc2c(C#N)c3n(c2c1=O)CCCCC3,0.9,0.9,12.3,0.247,-1.3,13.8
Cc1ccc(S(=O)(=O)Cc2cn3cccnc3n2)cc1,1.1,0.9,-14.4,0.419,.,9.7
NS(=O)(=O)c1cccnc1Nc1cccc(C(F)(F)F)c1,0.2,0.7,77.6*,-1.25,9.5,34.5
CCN(CC)CCNc1ncnc2c1[nH]c1ccc(OC)cc12,.,.,.,1.15,-1.1,.
COc1ccc(NC(=O)CCC(=O)Nc2nnc(C(F)(F)F)s2)c(OC)c1,0.3,0.6,65.2*,-0.768,2.7,35.7
COc1ccc(CC(=O)Nc2nnc(C)s2)cc1,0.9,0.7,12.5,0.315,2.5,32.9
COC(=O)c1ccc2c(=O)sc(N3CCC(C(N)=O)CC3)nc2c1,0.8,0.9,24.9,.,16.7,5.6
CC1CN(C(=O)c2scc3c2OCCO3)CC(C)O1 (stereo not given),1,0.9,0.6,1.02,2.9,14.6
SMILES,CYP2C9 act,CYP2C19 activ,CYP2C9 inh,Cav3 T inh,HIV Rev-RRE inh,CYP2C19 inh
CCN1CCN(C(c2nnnn2Cc2ccc3c(c2)OCO3)C(C)C)CC1 (stereo not given),.,.,.,0.148,1.7,.
CCCCNC(=O)CN(C1CCCCC1)S(C)(=O)=O,0.3,0.7,74.4*,0.258,1.4,30.6
CN(c1ccccc1C(=O)N1CCN(c2ccccc2)CC1)S(C)(=O)=O,.,.,.,0.544,0.6,.
CC(=O)c1cccc(S(=O)(=O)N(CCCO)Cc2cc3ccc(C)cc3[nH]c2=O)c1,0.3,1,70.9*,-3.78,0.1,-0.4
C=CCOc1c(Br)cc(CNc2nccs2)cc1OC,.,.,.,-7.88*,9.5,.
CCc1cc2cc(C(=O)Nc3ccc(C)cc3)sc2s1,.,.,.,-1.48,4.7,.
COc1cccc(-c2nnc3sc(-c4ccccn4)nn23)c1,0.7,0.4,26.6,0.893,10.2,63.2*
Cc1cccc(N2CCN(C(=O)C3CCCN(S(=O)(=O)c4cnc[nH]4)C3)CC2C)c1 (stereo not given),.,.,.,-0.0155,2.4,.
